Our source for the inhibition and IC50 values is ChEMBL document CHEMBL1157830, “Terpenoids and a flavonoid glycoside from Acacia pennata leaves as hedgehog/GLI-mediated transcriptional inhibitors” (J Nat Prod, 2010).

Test [1] has as its system PANC-1. Nature of the test: Inhibition of Hh/GLI1-mediated PTCH mRNA expression in human PANC1 cells at 0.2 uM after 24 hrs by RT-PCR. Format: cell-based. The method in brief:
(§1)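 PANC1 cells treated, with untreated cells as control. Ptch mRNA was reverse transcribed with a two-step qRT-PCR kit and quantified by real-time PCR: 50 °C for 2 min, 95 °C for 2 min, then 40 cycles of 95 °C for 15 s and 60 °C for 30 s. Expression was compared with the untreated control.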

Test [2] concerns PANC-1. Nature of the test: Inhibition of Hh/GLI1-mediated PTCH mRNA expression in human PANC1 cells at 0.4 uM after 24 hrs by RT-PCR. Format: cell-based. The procedure, abridged: as §1
Test [3] can be described thus: Inhibition of Hh/GLI1-mediated transcription in human HaCaT cells expressing T-Rex system by luciferase reporter gene assay. Format: cell-based. The method in brief: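 HaCaT-GLI1-Luc cells (exogenous GLI1 under tetracycline control, T-REx) seeded at 2 × 10^5 per well. Compounds added after 12 h tetracycline induction, at 0.05% DMSO. GLI-dependent luciferase activity and cell viability read at the same time. n = 3, SD.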
For orientation: In a reporter assay the amount or activity of a reporter protein is the signal.

The test system of test [4] is PANC-1. Nature of the test: Cytotoxicity against human PANC1 cells after 24 hrs by fluorimetric microculture cytotoxicity assay. To be noted: PANC-1, 24 h. Format: functional, cell-based. The method in brief: (§2)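 Cells plated at 1 × 10^4 per well in RPMI + 10% FBS and preincubated 24 h at 37 °C. Medium then replaced with fresh medium containing a range of compound concentrations at 0.05% DMSO. After 24 h exposure, proliferation measured by fluorometric microculture cytotoxicity assay (FMCA). n = 3, SD; IC50 reported.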

The subject of another test is DU-145. Kind of test: Cytotoxicity against human DU145 cells after 24 hrs by fluorimetric microculture cytotoxicity assay. Format: functional, cell-based. Conditions: DU-145, 24 h. The method in brief:
as §2

Test [5] in a line: Cytotoxicity against mouse C3H10T1/2 cells after 24 hrs by fluorimetric microculture cytotoxicity assay. Format: cell-based. Conditions: C3H 10T1/2, 24 h. The procedure, abridged: as §2
In test [6] the test system is HaCaT. Kind of test: Inhibition of Hh/GLI1-mediated PTCH protein expression in human HaCaT cells expressing T-Rex system after 24 hrs by Western blot. The test is classed as cell-based. The procedure, abridged: (§3)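 HaCaT cells carrying tetracycline-inducible exogenous GLI1 plated at 2 × 10^6 per 10 cm dish for 12 h at 37 °C, then induced with 1 µg/mL tetracycline for 12 h. Medium removed and compounds added at various concentrations for 24 h. Lysates in Tris/NaCl/deoxycholate/EDTA buffer with protease inhibitor run on 5% and 12.5% SDS-PAGE. Immunoblot for PTCH, BCL-2 and GLI1 with ECL detection.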
A general note: In western blotting, separated proteins are transferred to a membrane and probed.

Test [7] relates to HaCaT. Nature of the test: Inhibition of Hh/GLI1-mediated Bcl2 protein expression in human HaCaT cells expressing T-Rex system after 24 hrs by Western blot. Format: cell-based. The procedure, abridged: as §3
The test system of test [8] is PANC-1. Kind of test: Inhibition of Hh/GLI1-mediated PTCH protein expression in human PANC1 cells after 24 hrs by Western blot. The test is classed as cell-based. The method in brief: (§4)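 PANC1 cells treated with compounds at various concentrations for 24 h. Lysates run on SDS-PAGE, transferred to PVDF and blocked 1 h in TBST with 5% milk. Primary antibodies (PTCH, BCL-2) 1 h at room temperature, secondary 1 h, then ECL detection. Same procedure as for the HaCaT blots.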

Test [9] relates to PANC-1. Nature of the test: Inhibition of Hh/GLI1-mediated Bcl2 protein expression in human PANC1 cells after 24 hrs by Western blot. Format: cell-based. The method in brief: as §4
Test [10] deals with PANC-1. Kind of test: Inhibition of Hh/GLI1-mediated PTCH mRNA expression in human PANC1 cells at 4 uM after 24 hrs by RT-PCR. The test is classed as cell-based. The procedure, abridged:
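Ptch mRNA from treated and untreated PANC1 cells reverse-transcribed with a two-step qRT-PCR kit. Real-time PCR: 50 °C 2 min, 95 °C 2 min, then 40 cycles of 95 °C 15 s and 60 °C 30 s. Compared with an untreated control; cyclopamine included as positive control.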

In test [11] the test system is PANC-1. Nature of the test: Inhibition of Hh/GLI1-mediated PTCH mRNA expression in human PANC1 cells at 2 and 4 uM after 24 hrs by RT-PCR.

The source made the active and inactive calls. The rule behind the calls is not given here.

For `CC1=C2C[C@H]3[C@@H](CC=C4C[C@@H](O)CC[C@@]43C)[C@@H]2CC[C@]12O[C@@H]1C[C@H](C)CN[C@H]1[C@H]2C`, the inhibition result in the test on PANC-1 [1] and in the test on PANC-1 [2] was “Active” throughout.
Take `CC1=C(C)[C@@]2(C)CCCC(C)(C)[C@@H]2CC1`: the IC50 (as a rule, the concentration at which inhibition is half-maximal) was 13.5 µM in test [3], 15.1 µM with PANC-1 [4], 23.2 µM in the test on DU-145 and > 100 µM in test [5]. Further, the inhibition result in the test on HaCaT [6], with HaCaT [7], in the test on PANC-1 [8] and with PANC-1 [9] was “Dose-dependent effect” throughout.
Take `COC(=O)[C@]1(C)CCC[C@]2(C)c3cc4occc4c(C)c3C[C@@H](OC(C)=O)[C@@H]12` [TAEPEENIN D]: the IC50 in test [3] is 1.6 µM; in the test with PANC-1 [4], 3.2 µM; in the test with DU-145, 3.4 µM; in [5], > 100 µM. Also, the inhibition entry in the test with HaCaT [6], in the test with HaCaT [7], in the test with PANC-1 [8] and with PANC-1 [9] was “Dose-dependent effect” in each case. Besides, the inhibition result in the test on PANC-1 [10] and in the test on PANC-1 [11] was “Active” in each case.
